These results are taken from ChEMBL document CHEMBL4011638, “Semisynthetic Flavone-Derived Antimicrobials with Therapeutic Potential against Methicillin-Resistant Staphylococcus aureus (MRSA)” (J Med Chem, 2017).

Assay [1] deals with Staphylococcus aureus. The assay is described as follows: Antibacterial activity against methicillin-sensitive Staphylococcus aureus DM4583R after 24 hrs by broth microdilution method. It is filed as functional. The method, boiled down:
(§1)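 Broth microdilution per CLSI in cation-adjusted Mueller−Hinton broth, in tubes. Compounds dissolved in H2O or DMF, then diluted in PBS to 1000 μg/mL stocks. Serial 2-fold dilutions were made, with final DMF 2.5%. Organisms were grown on TSA at 35 °C for 20 h and adjusted to ~5× 10^5 CFU/mL. Tubes were incubated at 35 °C for 24 h. MIC was the lowest concentration with no visible growth versus control. Biological replicates.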
(In broth dilution the organism is exposed to a series of concentrations in liquid medium.)

The test system of assay [2] is Staphylococcus aureus. In words: Antibacterial activity against methicillin-sensitive Staphylococcus aureus DM4400R after 24 hrs by broth microdilution method. It is filed as functional. The method, boiled down:
as §1

Assay [3] concerns Staphylococcus aureus. The assay is described as follows: Antibacterial activity against methicillin-sensitive Staphylococcus aureus DM4299 after 24 hrs by broth microdilution method. The note with it: DM4299, 24 h. Format: functional. The method, boiled down: as §1
For assay [4], the system named is Staphylococcus aureus. The assay is described as follows: Antibacterial activity against methicillin-sensitive Staphylococcus aureus ATCC 29213 after 24 hrs by broth microdilution method. Format: functional. The note with it: ATCC 29213, 24 h. In outline: as §1
The test system of assay [5] is Staphylococcus aureus. The assay is described as follows: Antibacterial activity against methicillin-sensitive Staphylococcus aureus ATCC 6538 after 24 hrs by broth microdilution method. It is filed as functional. The note with it: ATCC 6538, 24 h. The method, boiled down:
as §1

The test system of assay [6] is Staphylococcus aureus. The assay is described as follows: Antibacterial activity against methicillin-sensitive Staphylococcus aureus ATCC 29737 after 24 hrs by broth microdilution method. Format: functional. The following applies: ATCC 29737, 24 h. The method, boiled down:
as §1

Assay [7] relates to Staphylococcus aureus. The assay is described as follows: Antibacterial activity against methicillin-resistant Staphylococcus aureus DB6506 after 24 hrs by broth microdilution method. Format: functional. The following applies: DB6506, 24 h. The method, boiled down:
as §1

For assay [8], the system named is Staphylococcus aureus. In words: Antibacterial activity against methicillin-resistant Staphylococcus aureus DB68004 after 24 hrs by broth microdilution method. It is filed as functional. The note with it: DB68004, 24 h. In outline:
as §1

Assay [9] has as its system Staphylococcus aureus. In words: Antibacterial activity against methicillin-resistant Staphylococcus aureus DB57964 after 24 hrs by broth microdilution method. The note with it: DB57964, 24 h. Format: functional. In outline:
as §1

Assay [10] relates to Staphylococcus aureus. The assay is described as follows: Antibacterial activity against methicillin-resistant Staphylococcus aureus ATCC 43300 after 24 hrs by broth microdilution method. It is filed as functional. The note with it: ATCC 43300, 24 h. The method, boiled down:
as §1

The test system of assay [11] is Staphylococcus aureus. In words: Antibacterial activity against methicillin-resistant Staphylococcus aureus ATCC 700699 after 24 hrs by broth microdilution method. The following applies: ATCC 700699, 24 h. Format: functional. The method, boiled down: as §1
Assay [12] concerns Staphylococcus aureus. In words: Antibacterial activity against methicillin-resistant Staphylococcus aureus BAA-38 after 24 hrs by broth microdilution method. Format: functional. The following applies: BAA-38, 24 h. In outline:
as §1

A short description of assay [13]: Ratio of HC50 for New Zealand white rabbit RBC to MIC for methicillin-sensitive Staphylococcus aureus DM4583R. The method, boiled down: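 HC50 measured on fresh New Zealand white rabbit RBCs, washed three times in PBS, at 4% v/v final. Cells were incubated with 2-fold serial dilutions (DMF final 0.5%) at 37 °C for 1 h, then centrifuged. Supernatant absorbance was read at 576 nm, with PBS as 0% and 2% Triton X-100 as 100% lysis. HC50 is the concentration lysing 50% of cells, divided by MIC from broth microdilution.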

The test system of assay [14] is Staphylococcus aureus. The assay is described as follows: Antibacterial activity against methicillin-resistant Staphylococcus aureus DM 9808R after 24 hrs by broth microdilution method. It is filed as functional. In outline:
as §1

Assay [15] concerns Staphylococcus aureus. The assay is described as follows: Antibacterial activity against Staphylococcus aureus DM4001R after 24 hrs by broth microdilution method. Format: functional. In outline: as §1
Assay [16] relates to Staphylococcus aureus. In words: Antibacterial activity against methicillin-resistant Staphylococcus aureus DM 21455 after 24 hrs by broth microdilution method. It is filed as functional. The note with it: DM 21455, 24 h. In outline: as §1
The next assay has as its system Bacillus cereus. The assay is described as follows: Antibacterial activity against Bacillus cereus ATCC 11778 after 24 hrs by broth microdilution method. Format: functional. The note with it: ATCC 11778, 24 h. The method, boiled down:
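MIC by CLSI broth microdilution in cation-adjusted Mueller–Hinton broth, tubes. Compounds in H2O or DMF, diluted in PBS to 1000 μg/mL stocks, then serial 2-fold dilutions (final DMF 2.5%). Inoculum ~5×10^5 CFU/mL from TSA plates grown 35 °C 20 h. Incubation 35 °C 24 h; MIC = no visible growth vs control. Biological replicates.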

Assay [17] has as its system Staphylococcus aureus. In words: Induction of plasma membrane permeability in methicillin-resistant Staphylococcus aureus DM9808R assessed as increase in fluorescence intensity at 12.5 ug/ml measured every 1 sec for 50 mins by SYTOX green dye based fluorimetric assay. Format: functional. The method, boiled down:
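Exponential-phase MRSA DM9808R grown on TSA, washed twice and resuspended in PBS (10 mM, pH 7) to OD600 0.2. Cells were loaded with 0.3 μM SYTOX Green in the dark until fluorescence stabilized. Test samples were then added (final DMF 0.5%). Fluorescence at ex 504/em 523 nm was recorded every 1 s for 50 min. Biological replicates.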

The next assay has as its system Lipid bilayer. In words: Membrane permeabilization activity in DOPE/DOPG large unilamellar liposomes assessed as leakage of calcein at 1:4 to 1:8 compound to lipid ratio by fluorescence assay.

The structures appear in SMILES notation. Values after ≈ are worked out from the molar mass of the structure shown. Active and inactive are the calls of the source. A value given as a limit tells only on which side of the number the result lay.

With `N=C(N)NCCCCC(=O)Nc1cc(C(F)(F)F)cc(NC(=O)c2cc(C(=O)Nc3cc(C(F)(F)F)cc(NC(=O)CCCCNC(=N)N)c3O[C@@H]3CCNC3)ncn2)c1O[C@@H]1CCNC1` [BRILACIDIN], the MIC in the assay with Staphylococcus aureus [1], against Staphylococcus aureus [2], in the assay with Staphylococcus aureus [3], against Staphylococcus aureus [4], against Staphylococcus aureus [5] and in the assay on Staphylococcus aureus [6] was 1 µg/mL (≈ 1.07 µM) throughout. Also, the MIC with Staphylococcus aureus [7], against Staphylococcus aureus [8], in the assay with Staphylococcus aureus [9], with Staphylococcus aureus [10], in the assay on Staphylococcus aureus [11] and in the assay on Staphylococcus aureus [12] was 1 µg/mL (≈ 1.07 µM) in each case. Also, the Ratio in assay [13] amounted to 558.

As to `CCN(CC)CCCCOc1cc(O)c2c(=O)c(OCCCCN(CC)CC)c(-c3ccc(OC)cc3)oc2c1CC=C(C)C`, the MIC (commonly the smallest concentration in the dilution series that meets the test's criterion for growth inhibition) stood at 12.5 µg/mL in the assay with Staphylococcus aureus [14], 25 µg/mL in the assay on Staphylococcus aureus [15], 12.5 µg/mL against Staphylococcus aureus [16] and 6.25 µg/mL against Bacillus cereus.

`COC(=O)[C@H](CCCNC(=N)N)NC(=O)COc1cc(O)c2c(=O)c(O)c(-c3ccc(OC)cc3)oc2c1CC=C(C)C`: the minimal inhibitory concentration (MIC) with Staphylococcus aureus [14] turned out to be 5.2 µM; against Staphylococcus aureus [15], 5.2 µM; with Staphylococcus aureus [16], 10.4 µM; in the assay on Bacillus cereus, 10.4 µM.

With `CN[C@H](CC(C)C)C(=O)N[C@H]1C(=O)N[C@@H](CC(N)=O)C(=O)N[C@H]2C(=O)N[C@H]3C(=O)N[C@H](C(=O)N[C@H](C(=O)O)c4cc(O)cc(O)c4-c4cc3ccc4O)[C@H](O)c3ccc(c(Cl)c3)Oc3cc2cc(c3O[C@@H]2O[C@H](CO)[C@@H](O)[C@H](O)[C@H]2O[C@H]2C[C@](C)(N)[C@H](O)[C@H](C)O2)Oc2ccc(cc2Cl)[C@H]1O` [VANCOMYCIN], the MIC against Staphylococcus aureus [14] is 2.2 µM; against Staphylococcus aureus [15], 1.1 µM; in the assay with Staphylococcus aureus [16], 1.1 µM; against Bacillus cereus, 1.1 µM; in the assay with Staphylococcus aureus [1], 1.56 µg/mL (≈ 1.08 µM); against Staphylococcus aureus [2] it was 0.78 µg/mL (≈ 0.538 µM). In addition, the MIC in the assay on Staphylococcus aureus [3] is 1.56 µg/mL (≈ 1.08 µM); against Staphylococcus aureus [4], 1.56 µg/mL (≈ 1.08 µM); against Staphylococcus aureus [5] it was 0.78 µg/mL (≈ 0.538 µM); against Staphylococcus aureus [6], 0.78 µg/mL (≈ 0.538 µM); against Staphylococcus aureus [7] it was 0.78 µg/mL (≈ 0.538 µM); with Staphylococcus aureus [8] it was 1.56 µg/mL (≈ 1.08 µM). Also, the MIC was determined as 0.78 µg/mL (≈ 0.538 µM) with Staphylococcus aureus [9], 0.78 µg/mL (≈ 0.538 µM) against Staphylococcus aureus [10], 1.56 µg/mL (≈ 1.08 µM) in the assay with Staphylococcus aureus [11] and 1.56 µg/mL (≈ 1.08 µM) in the assay with Staphylococcus aureus [12].

Consider `COC(=O)[C@H](CCCCN)NC(=O)COc1cc(O)c2c(=O)c(OCC(=O)N[C@@H](CCCCN)C(=O)OC)c(-c3ccc(OC)cc3)oc2c1CC=C(C)C`, for which the minimum inhibitory concentration (MIC) in the assay on Staphylococcus aureus [14], with Staphylococcus aureus [15], in the assay with Staphylococcus aureus [16] and with Bacillus cereus was 32.5 µM in each case. In addition, the result in the assay with Staphylococcus aureus [17] was Active. The Activity with Lipid bilayer was 30%.

Turning to `CC(C)(C)c1cc(C(C)(C)C)c2[nH]c(C(C)(C)C)c(C[C@H](NC(=O)[C@@H](N)CCCNC(=N)N)C(=O)N[C@@H](CCCNC(=N)N)C(=O)NCCc3ccccc3)c2c1` [LTX-109], the MIC in the assay with Staphylococcus aureus [1], against Staphylococcus aureus [2], with Staphylococcus aureus [3], in the assay on Staphylococcus aureus [4], in the assay with Staphylococcus aureus [5] and in the assay with Staphylococcus aureus [6] was 4 µg/mL (≈ 5.08 µM) each time. The MIC with Staphylococcus aureus [7], with Staphylococcus aureus [8], in the assay with Staphylococcus aureus [9], in the assay on Staphylococcus aureus [10], against Staphylococcus aureus [11] and against Staphylococcus aureus [12] was 4 µg/mL (≈ 5.08 µM) in each case. Besides, the Ratio in assay [13] is 44.

Consider `CCN(CC)CCCCCCCCOc1cc(O)c2c(=O)c(OCCCCCCCCN(CC)CC)c(-c3ccc(OC)cc3)oc2c1CC=C(C)C`, for which the MIC with Staphylococcus aureus [14], in the assay on Staphylococcus aureus [15], with Staphylococcus aureus [16] and with Bacillus cereus was more than 50 µg/mL throughout.

For `COC(=O)[C@H](Cc1cnc[nH]1)NC(=O)COc1cc(O)c2c(=O)c(OCC(=O)N[C@@H](Cc3cnc[nH]3)C(=O)OC)c(-c3ccc(OC)cc3)oc2c1CC=C(C)C`, the MIC with Staphylococcus aureus [14], against Staphylococcus aureus [15], in the assay with Staphylococcus aureus [16] and in the assay on Bacillus cereus was more than 63.5 µM each time. Moreover, in the assay on Staphylococcus aureus [17], the outcome was inactive. The Activity with Lipid bilayer was less than 5%.
